{"data": "Published values of several laboratories", "target": "Beta-adrenergic receptor kinase 1 (GRK2, Homo sapiens, UniProt P25098)", "Sequence (P25098 1-689, as in one of the studies)": "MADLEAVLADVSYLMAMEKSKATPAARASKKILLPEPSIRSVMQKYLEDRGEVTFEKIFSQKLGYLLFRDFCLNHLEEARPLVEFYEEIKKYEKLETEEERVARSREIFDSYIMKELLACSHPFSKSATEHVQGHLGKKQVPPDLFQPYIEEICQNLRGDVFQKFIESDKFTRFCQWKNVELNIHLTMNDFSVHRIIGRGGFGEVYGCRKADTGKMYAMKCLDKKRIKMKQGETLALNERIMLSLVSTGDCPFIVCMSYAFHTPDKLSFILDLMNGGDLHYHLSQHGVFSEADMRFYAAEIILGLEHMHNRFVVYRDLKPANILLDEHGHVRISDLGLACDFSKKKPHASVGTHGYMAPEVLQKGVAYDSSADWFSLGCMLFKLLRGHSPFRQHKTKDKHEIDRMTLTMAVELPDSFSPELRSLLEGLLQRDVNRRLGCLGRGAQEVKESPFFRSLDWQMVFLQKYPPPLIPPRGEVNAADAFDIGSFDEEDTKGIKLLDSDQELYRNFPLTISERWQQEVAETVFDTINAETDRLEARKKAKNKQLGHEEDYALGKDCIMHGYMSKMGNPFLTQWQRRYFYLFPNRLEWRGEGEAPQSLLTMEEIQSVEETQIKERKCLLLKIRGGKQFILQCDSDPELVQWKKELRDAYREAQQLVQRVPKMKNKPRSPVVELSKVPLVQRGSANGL", "note": "Lines come from different studies, so protocols differ."}
{"SMILES": "CN(c1nccc(-c2cnn3ncccc23)n1)C1CC1", "assay": "binding", "conditions": "1 µM", "remaining binding [%]": 64}
{"SMILES": "CNCc1ccccc1-c1csc([C@@H](C)Nc2nc(C)nc3cc(OC)c(OC)cc23)c1", "assay": "cell-free assay, competition with immobilised ligand", "conditions": "1 µM", "remaining binding [%]": 86}
{"SMILES": "O=C(NCCCN1CCOCC1)c1ccc(Nc2ncc(Cl)c(-c3ccc(Cl)s3)n2)cc1", "assay": "binding, competition with immobilised ligand", "conditions": "1 µM", "remaining binding [%]": 91}
{"SMILES": "Cc1c(C(=O)O)cc(-c2ccc(C3CCNCC3)cc2)c2ccc(-c3ccc(C(F)(F)F)cc3)cc12", "assay": "binding, competition with immobilised ligand", "conditions": "1 µM", "remaining binding [%]": 100}
{"SMILES": "O=C(NCC1CCOCC1)c1n[nH]cc1NC(=O)c1c(F)cccc1F", "assay": "binding, competition with immobilised ligand", "conditions": "1 µM", "remaining binding [%]": 71}
{"SMILES": "C[C@@H]1CCN(c2nccc(-c3cnn4ncccc34)n2)C1", "assay": "binding, competition with immobilised ligand", "conditions": "1 µM", "remaining binding [%]": 57}
{"SMILES": "CCCCN(CCCC)C(=O)CN1C[C@H](c2cc(OC)c3c(c2)OCO3)[C@@H](C(=O)O)[C@@H]1CC(C)(C)CCC", "assay": "cell-free assay, competition with immobilised ligand", "conditions": "1 µM", "remaining binding [%]": 71.8}
{"SMILES": "O=C(c1ccc(Nc2nccc(-c3cc4ccccc4s3)n2)cc1)N1CCC(N2CCCC2)CC1", "assay": "binding, competition with immobilised ligand", "conditions": "1 µM", "remaining binding [%]": 100}
{"SMILES": "C[C@@H](c1ccc(-n2cnc3c(N)ncnc32)cc1)N1CCc2nn(C)c(Cc3ccccc3)c2C1=O", "assay": "binding, competition with immobilised ligand", "conditions": "0.1 µM", "remaining binding [%]": 67}
{"SMILES": "O=C(c1ccc(Nc2ncc(Cl)c(-c3ccc(Cl)s3)n2)cc1)N1CCC(N2CCCC2)CC1", "assay": "binding, competition with immobilised ligand", "conditions": "1 µM", "remaining binding [%]": 98}
{"SMILES": "Cc1cnn2ncc(-c3ccnc(N(C)C)n3)c2c1", "assay": "binding", "conditions": "1 µM", "remaining binding [%]": 50}
{"SMILES": "COc1cnc(Nc2cccc(S(N)(=O)=O)c2)nc1N1CCN(c2ccccc2)CC1", "assay": "binding, competition with immobilised ligand", "conditions": "1 µM", "remaining binding [%]": 88}
{"SMILES": "COc1ncc2cc3ccccc3nc2c1C#N", "assay": "cell-free assay, competition with immobilised ligand", "conditions": "5 µM", "remaining binding [%]": 100}
{"SMILES": "Nc1cnc(N2CCc3cc(S(=O)(=O)Nc4c(F)cc(Cl)cc4F)cc(N4CCCC4=O)c32)nc1", "assay": "cell-free assay, competition with immobilised ligand", "conditions": "1 µM", "remaining binding [%]": 100}
{"SMILES": "COc1ccnn2ncc(-c3ccnc(N(C)C)n3)c12", "assay": "binding", "conditions": "1 µM", "remaining binding [%]": 100}
{"SMILES": "c1cncc(-c2cccc(Nc3nccc(NC4CCCCC4)n3)c2)c1", "assay": "binding, competition with immobilised ligand", "conditions": "10 µM", "remaining binding [%]": 100}
{"SMILES": "CN(C)c1ncc(F)c(-c2cnn3ncccc23)n1", "assay": "binding, competition with immobilised ligand", "conditions": "1 µM", "remaining binding [%]": 88}
{"SMILES": "CNC(=O)Nc1ccc2c(c1)CC[C@@]21OC(=O)N(CC(=O)N(Cc2ccc(F)cc2)[C@@H](C)C(F)(F)F)C1=O", "assay": "cell-free assay, competition with immobilised ligand", "conditions": "1 µM", "remaining binding [%]": 74}
{"SMILES": "c1cnn2ncc(-c3ccnc(N4CCC45COC5)n3)c2c1", "assay": "binding, competition with immobilised ligand", "conditions": "1 µM", "remaining binding [%]": 48}
{"SMILES": "CO[C@@H](C)c1c(Nc2ccc([C@@H](N(C)C(=O)C3CCS(=O)(=O)CC3)C(F)(F)F)cc2)cnc2cc(Cl)nn12", "assay": "cell-free assay, competition with immobilised ligand", "conditions": "1 µM", "remaining binding [%]": 92}
